Screening data as filed in PubChem.
NPY Y2 blocker: blocks the human neuropeptide Y Y2 receptor; P49146; NPY-Y2 expressing cells, antagonist mode; inhibition, % at 2.7 µM; 140,000 compounds, 0.99% hits; in the data active = inhibition above about 17%;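 also: 0% = vehicle with agonist challenge and 100% = reference antagonist with challenge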
Target sequence (P49146 whole entry, looked up): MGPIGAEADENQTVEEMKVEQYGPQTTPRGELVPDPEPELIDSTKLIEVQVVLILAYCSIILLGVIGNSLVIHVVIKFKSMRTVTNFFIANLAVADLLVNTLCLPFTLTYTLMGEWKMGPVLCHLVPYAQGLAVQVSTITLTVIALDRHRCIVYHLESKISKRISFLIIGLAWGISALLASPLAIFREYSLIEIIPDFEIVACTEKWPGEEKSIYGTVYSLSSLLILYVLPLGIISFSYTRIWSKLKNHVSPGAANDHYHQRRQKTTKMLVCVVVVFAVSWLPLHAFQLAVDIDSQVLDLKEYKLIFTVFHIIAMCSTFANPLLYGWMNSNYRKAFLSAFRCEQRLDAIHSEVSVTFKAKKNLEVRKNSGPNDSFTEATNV
NPY-Y1 antag: antagonists of human neuropeptide Y receptor Y1; HEK293-CNG Y1 cells, membrane potential fluorescence; NPY at EC95, then isoproterenol; AID 1040; inhibition, % at 3.6 µM; 200,000 compounds, 1% hits;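 active = inhibition above the campaign mean inhibition of all tested compounds plus 3 SD, cut at about 20% in these data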;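 also: 0% = DMSO wells given NPY plus isoproterenol and 100% = isoproterenol alone without NPY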
Target sequence (P25929 whole entry, looked up): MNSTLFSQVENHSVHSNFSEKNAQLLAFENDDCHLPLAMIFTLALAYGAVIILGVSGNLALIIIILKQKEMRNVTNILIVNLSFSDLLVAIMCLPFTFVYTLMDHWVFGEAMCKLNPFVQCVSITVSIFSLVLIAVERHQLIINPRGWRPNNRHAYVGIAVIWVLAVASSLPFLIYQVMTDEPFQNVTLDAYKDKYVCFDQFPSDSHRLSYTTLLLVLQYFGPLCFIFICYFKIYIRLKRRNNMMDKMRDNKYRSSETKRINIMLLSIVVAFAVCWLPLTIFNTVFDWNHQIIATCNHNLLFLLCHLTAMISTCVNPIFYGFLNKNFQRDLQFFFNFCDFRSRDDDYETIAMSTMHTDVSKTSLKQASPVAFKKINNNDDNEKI
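Material: HEK293 Y1/CNG channel cell line; also added: NPY (25 nM), isoproterenol (1 µM), Ro 20-1724 (25 µM); doses: one concentration, 3.6 µM, in 0.4% DMSO; schedule: compound incubation 1 h at room temperature, readout 45 min post-stimulation; technique: membrane potential fluorescence; measure: fluorescence ratio normalized to % inhibition between controls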
NPY1 pot ag: human NPY-Y1 potentiation or agonism, primary screen. P25929. NPY-Y1 expressing cells, potentiator/agonist activation. activation, % at 3.6 µM. 220,000 compounds, 0.37% hits; in the data active = activation above about 33%, passing the limit was not always enough;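 also: cells stimulated with NPY at EC10 then isoproterenol at EC100; 0% = low agonist plus stimulus and 100% = saturating agonist plus stimulus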
NPY-Y2 PAM-ag: potentiates or activates human NPY-Y2 receptor. AID 1359. P49146. 220,000 compounds, 0.45% hits. cells expressing NPY-Y2, potentiator/agonist read-out. activation, % at 3.6 µM; in the data active = activation above about 27%;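 also: cells stimulated with NPY near EC25 plus isoproterenol at EC100; 0% = vehicle plus submaximal agonist and 100% = vehicle plus saturating agonist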
NPY1 antag ctr: counter-screen for NPY-Y2 antagonists: human NPY-Y1 antagonism; inhibition, % at 3.6 µM; 710 compounds, 19% hits; cell-based NPY-Y1 antagonism counterscreen; shares compounds with NPY Y2 blocker;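 also: cells challenged with NPY then isoproterenol with cAMP sensed through a CNG channel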
NPY2 antag conf: confirmation of human neuropeptide Y receptor Y2 antagonists; shares compounds with NPY Y2 blocker; HEK293 NPY-Y2 CNG channel, membrane potential fluorescence; inhibition, % at 2.8 µM; 710 compounds, 32% hits;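 active = mean inhibition of triplicate wells above the hit cutoff set in the primary screen, cut at about 17% in these data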;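 also: 0% = DMSO with NPY challenge and 100% = BIIE0246 high control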
NPY-Y1 ant conf: human NPY-Y1 antagonism, confirmation; shares compounds with NPY-Y1 antag; HEK293-CNG NPY-Y1, membrane potential fluorescence, cAMP; NPY challenge against isoproterenol-raised cAMP; inhibition, % at 3.6 µM; 1,200 compounds, 21% hits;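 also: 0% = vehicle with agonist plus stimulus and 100% = stimulus alone without agonist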
NPY-Y2 antag ct: counter-screen for NPY-Y1 antagonists: human NPY-Y2 antagonism; shares compounds with NPY-Y1 antag; HEK293 NPY-Y2 CNG membrane potential fluorescence; cells given NPY, then isoproterenol; inhibition, % at 3.6 µM; 1,200 compounds, 28% hits; AID 1255; in the data active = inhibition above about 17%;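 also: 0% = DMSO with agonist challenge and 100% = reference antagonist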
NPY-Y2 pot conf: confirmation of human NPY-Y2 receptor potentiators or agonists | cell-based NPY-Y2 potentiator/agonist assay | activation, % at 3.6 µM | shares compounds with NPY-Y2 PAM-ag | 450 compounds, 20% hits; in the data active = activation above about 33%
NPY-Y1 counter: potentiates or activates NPY-Y1, counter-screen for NPY-Y2 hits. activation, % at 3.6 µM. 450 compounds, 20% hits. Y1 HEK293-CNG cells, membrane potential fluorescence. AID 1651. shares compounds with NPY-Y2 PAM-ag; in the data active = activation above about 45%;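 also: cells stimulated with submaximal NPY then isoproterenol with phosphodiesterase inhibitor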
NPY-Y1 ag 2: counter-screen for NPY-Y2 potentiators: agonists of human NPY-Y1. AID 1702. shares compounds with NPY-Y2 PAM-ag. HEK293 Y1-CNGC, membrane potential fluorescence, agonism. activation, % at 3.6 µM. 450 compounds, 37% hits;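 active = activation above the mean of DMSO-only control wells plus 3 SD, cut at about 18% in these data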;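 also: cells stimulated with 1 µM isoproterenol plus the PDE inhibitor Ro 20-1724; 0% = isoproterenol with DMSO and no NPY and 100% = 40 nM NPY; Y1 agonists lower the membrane potential dye signal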
CNGC inh: cyclic nucleotide gated channel inhibition as counter-screen. shares compounds with NPY-Y2 PAM-ag. HEK293-CNG parental, isoproterenol cAMP, membrane potential fluorescence. inhibition, % at 3.6 µM. 450 compounds, 32% hits;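 active = inhibition above the control-well mean plus 3 SD of those wells, cut at about 22% in these data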;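 also: 0% = DMSO with isoproterenol and 100% = DMSO without isoproterenol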
NPY-Y2 ag 2: activates human NPY-Y2 receptor in potentiator counter-screen; 450 compounds, 56% hits; shares compounds with NPY-Y2 PAM-ag; HEK293 Y2/CNGC cells, membrane potential fluorescence, agonist mode; AID 1710; activation, % at 3.6 µM;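 active = activation above the mean of solvent-only control wells plus 3 SD, cut at about 10% in these data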;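 also: cells stimulated by isoproterenol with no NPY added so direct agonism is tested; 0% = DMSO with isoproterenol alone and 100% = NPY at EC100 plus isoproterenol; agonism lowers probe fluorescence through less cAMP and CNG channel opening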
Active calls of the source: *; nt = no result given. Rows were chosen to be rich in hits. Some 1.9% of all compounds tested hit in one or more screens of this group. Rule as the data show it, unless noted: active = inhibition above about 20%; inactive = the rest.

SMILES | NPY Y2 blocker | NPY-Y1 antag | NPY1 pot ag | NPY-Y2 PAM-ag | NPY-Y1 ant conf | NPY-Y2 antag ct | others
Cc1ccc(C(=O)Nc2ccccc2N2CCN(C(=O)C(C)C)CC2)cc1 | 4 | 14 | 10 | 4 | nt | nt
CCn1c(SCC(=O)Nc2oc(-c3ccccc3)c(-c3ccccc3)c2C#N)nnc1-c1cc(OC)cc(OC)c1 | 0 | 9 | 6 | 8 | nt | nt
CC1CCCCN1c1nc2nonc2nc1N1CCCCC1C (stereo not given) | 6 | 7 | 18 | 5 | nt | nt
COc1ccc(C(=O)NN(C)c2nc(-c3ccccc3)nnc2C(F)(F)F)cc1 | 5 | 5 | 2 | -1 | nt | nt
COc1cc(C2C(C#N)=C(N)Oc3cc4c(cc32)OCO4)cc(OC)c1OC (stereo not given) | nt | 22* | -1 | -26 | 5 | 13
Clc1ccccc1OCc1nnc2n1CCCCC2 | nt | nt | 6 | 7 | nt | nt
CCCOc1ccc([N+](=O)[O-])c(N)c1 | 1 | -3 | 6 | -5 | nt | nt
Cc1ccc(SCc2nc3ccccc3n2CC(=O)Nc2c(C)cccc2C)cc1 | 19* | 12 | 5 | -8 | nt | nt | NPY1 antag ctr=4;NPY2 antag conf=5
Cc1ccc(-n2ncc3c(SCc4cccnc4)ncnc32)c(C)c1 | nt | 25* | -9 | 33* | 13 | 6 | NPY-Y2 pot conf=-17;NPY-Y1 counter=-60;NPY-Y1 ag 2=-50;CNGC inh=-27;NPY-Y2 ag 2=-23
O=c1c2ccccc2nnn1CSc1ccccc1 | 24* | 1 | 13 | 0 | nt | nt | NPY1 antag ctr=6;NPY2 antag conf=2
CC(C)(C)n1nnnc1C(c1ccc(C(F)(F)F)cc1)N(Cc1ccccc1)Cc1ccco1 (stereo not given) | 7 | 47* | -4 | -5 | 29* | 11
Cc1ccc(CSc2nnc(-c3cccc(S(=O)(=O)N4CCOCC4)c3)n2CC(C)C)cc1 | 18* | 7 | -24 | 3 | nt | nt | NPY1 antag ctr=10;NPY2 antag conf=6
N#CC1=C(Nc2ccccc2)SC=C(c2ccc(Cl)c(Cl)c2)N=C1N1CCOCC1 | 9 | 25* | -26 | -2 | 8 | 14
O=C1CCCC2=C1C(c1ccccc1)CC(=O)N2c1ccc(F)cc1F (stereo not given) | nt | -7 | 17 | 2 | nt | nt
Cc1ccc(C)n1-c1ccc(-c2ccnc(N)n2)cc1 | nt | -6 | 0 | -6 | nt | nt
CCN(CC)CCNCc1cc(Cl)ccc1OCc1ccccc1F | nt | 24* | -22 | 4 | 12 | 14
O=C(Oc1cccc([N+](=O)[O-])c1)N1CCCCC1 | nt | -2 | -4 | -5 | nt | nt
O=C(COC(=O)C1CCN(S(=O)(=O)c2ccc3c(c2)OCCO3)CC1)Nc1cc(C(F)(F)F)ccc1Cl | 2 | 5 | -6 | 1 | nt | nt
Cc1ccc(NC(=O)OCc2cn(-c3ccc(Cl)cc3)nn2)cc1 | 15 | 29* | -21 | -7 | 18 | 18*
O=C(O)CCc1ccc(-c2ccccc2)n1Cc1ccco1 | 5 | 10 | 9 | -11 | nt | nt
COc1ccc(CN2CCN(c3ncccn3)CC2)c(OC)c1 | 18* | 15 | 18 | 1 | nt | nt | NPY1 antag ctr=1;NPY2 antag conf=0
CCCc1nnc(SCC(=O)N2CCCC2)n1Cc1ccco1 | nt | -3 | 12 | 7 | nt | nt
CCC(CC)C(=O)c1c[nH]c(C(=O)OC)c1 | nt | 1 | -9 | -15 | nt | nt
COc1ccc(CNc2nc3ccccc3n2CCN2CCCCC2)cc1 | nt | 9 | -9 | 11 | nt | nt
c1ccc(C(Cc2nc(-c3ccncc3)no2)c2ccccc2)cc1 | 23* | 3 | 38 | 42* | nt | nt | NPY1 antag ctr=9;NPY2 antag conf=4;NPY-Y2 pot conf=14;NPY-Y1 counter=-11;NPY-Y1 ag 2=2;CNGC inh=-9;NPY-Y2 ag 2=2
SMILES | NPY Y2 blocker | NPY-Y1 antag | NPY1 pot ag | NPY-Y2 PAM-ag | NPY-Y1 ant conf | NPY-Y2 antag ct | others
CC1CCCC(NC(=O)CCC(=O)c2ccc(F)cc2)C1C (stereo not given) | nt | nt | -23 | -25 | nt | nt
Fc1ccccc1CSc1nnc(-c2ccccc2)o1 | 6 | 29* | -13 | 4 | 4 | 8
O=[N+]([O-])c1ccc(N2CCN(S(=O)(=O)c3ccccc3)CC2)c2cccnc12 | nt | -4 | 10 | -4 | nt | nt
Cc1[nH]c2ccccc2c1CCNC(=O)c1ccc2c(c1[N+](=O)[O-])C(=O)c1ccccc1C2=O | -5 | -20 | 27 | 22 | nt | nt
Cc1nn(S(=O)(=O)c2ccccc2)c(C)c1Sc1ccc([N+](=O)[O-])cc1 | 7 | 24* | -4 | 7 | 6 | 4
CCC(C)(C)n1nnnc1CN(Cc1ccc(Cl)cc1)Cc1ccco1 | 17 | 24* | -37 | -23 | 17 | 14
CCC(=O)N(CCC(Cc1ccccc1)c1ccco1)Cc1ccco1 (stereo not given) | nt | 42* | -24 | -15 | 13 | 7
O=C(Nc1ccc(F)cc1)c1sccc1SCc1cccc(C(F)(F)F)c1 | 13 | 25* | -15 | -32 | 9 | 10
O=C(NCC(c1cccnc1)N1CCN(c2ccc(F)cc2)CC1)C1CCCCC1 (stereo not given) | 2 | 66* | -4 | -3 | 2 | 2
COc1ccc(CN2CCN(C(=O)c3cc(-c4cccnc4)nc4ccc(Cl)cc34)CC2)c(OC)c1OC | nt | 2 | -14 | -22 | nt | nt
Cc1ccc(NC(=O)c2cc(N3CCOCC3)nc3ccccc23)cc1 | 4 | 12 | -48 | -26 | nt | nt
O=c1[nH]c(N2CCCCC2)nc2ncn(Cc3ccccc3)c12 | nt | nt | 18 | 10 | nt | nt
COc1ccc(C(=O)C(CN2CCOCC2)c2ccccc2)cc1F (stereo not given) | 17* | 17 | -10 | -35 | nt | nt | NPY1 antag ctr=4;NPY2 antag conf=5
Cc1ccc(C)c(NS(=O)(=O)c2ccc3[nH]c(=O)oc3c2)c1 | nt | -1 | 13 | -2 | nt | nt
Clc1ccc(-c2nnc(CSc3nnc(-c4cccs4)n3Cc3ccccc3)o2)cc1 | 25* | 15 | -12 | 19 | nt | nt | NPY1 antag ctr=23*;NPY2 antag conf=5
CCOC(=O)c1nc(C)nc(Sc2n[nH]c(-c3ccccc3)n2)c1C | nt | nt | -13 | 1 | nt | nt
COC(=O)c1cc(-c2ccc(Br)cc2)on1 | 15 | 23* | -49 | -44 | 12 | 17*
